Source: paper PMC7392586 (Circulation, 2020)
“And” between values parts separate entries of the source, which are not always exact repeats. Identical values can stand only once. Like-named read-outs stand apart in the source and are kept apart here.

Legend:
platelet function = conditions: 16 cardiac arrest survivors with STEMI, cited from earlier work
[1] = system: ADP-induced platelet aggregation in platelet-rich plasma; test: Light transmittance aggregometry; assay type: in vivo, human; conditions: for %IPA using LTA with ADP 20 µmol/L: at 30 minutes (primary endpoint), mean±SD
platelet inhibition = conditions: pharmacodynamic data on cangrelor; cited from earlier work
[2] = system: ADP-induced platelet aggregation in whole blood; test: Multiple electrode aggregometry; assay type: in vivo, human; conditions: % of patients
Procedure, shortened: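 STEMI patients not previously given a P2Y12 inhibitor. Hirudin-anticoagulated whole blood drawn at baseline and at 15 min, 30 min, 1, 2, 3 and 4–6 h after the study drug (bolus completion or oral ingestion); done at 2 centres. Blood diluted 1:2 in 0.9% NaCl, ADP-stimulated, aggregation recorded 6 min; AUC units. High residual reactivity: >46 U; percent of patients.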

[3] = system: platelet reactivity (P2Y12 reaction units); conditions: cited from earlier work; for HRPR (VerifyNow, cutoff PRU >208): 15 STEMI patients pretreated with ticagrelor
[4] = system: platelet reactivity index; conditions: CANTIC study; cited from earlier work
[5] = system: ADP-induced platelet aggregation in whole blood; conditions: cited from earlier work; for mean platelet inhibition before the end of infusion / patients achieving 100% platelet inhibition: part 2 of the trial; for mean platelet inhibition before the end of infusion: cangrelor 4 μg/kg/min

CSCCNc1nc(SCCC(F)(F)F)nc2c1ncn2[C@@H]1O[C@H](COP(=O)(O)OP(=O)(O)C(Cl)(Cl)P(=O)(O)O)[C@@H](O)[C@H]1O [Cangrelor]
platelet function, median (Multiplate Analyzer) (platelet function; targeted temperature management, interquartile range 10 to 25): 18 U | HRPR (Multiplate Analyzer, <46 U cutoff) (platelet function): none had HRPR | %IPA using LTA with ADP 20 µmol/L [1]: 34.1±22.5% | degree of platelet inhibition (platelet inhibition): > 80% | High residual platelet reactivity: AUC>46 using ADPtest (Multiplate) ([2]; at 15 minutes): 8.6% | High residual platelet reactivity: AUC>46 using ADPtest (Multiplate) ([2]; at 30 minutes): ≈ 14% | High residual platelet reactivity: AUC>46 using ADPtest (Multiplate) ([2]; at 2 hours): ≈ 14% | patients with PRU higher than 208 U during drug infusion ([3]; CANTIC study): No patient | HRPR (VerifyNow, cutoff PRU >208) ([3]; at 15 minutes): 6.7% | HRPR (VerifyNow, cutoff PRU >208) ([3]; at 1 hour): 0% | HRPR rate (VerifyNow, cutoff PRU >208) ([3]; at the time of balloon inflation, 50 STEMI patients): 10% | nonresponders at vasodilator-stimulated phosphoprotein assay during drug infusion [4]: 3 out of 22 | mean IPA ([5]; infusion 4 μg/kg/min for up to 69 hours, at 24 hours, 14 patients with unstable angina or non–Q-wave MI, whole blood impedance aggregometry, ADP 3 μmol/L): 98.7±2.1% | mean %IPA ([5]; infusion at 4 μg/kg/min, elective or urgent PCI, impedance aggregometry in heparinized blood, ADP 3 μmol/L): 99% | mean platelet inhibition before the end of infusion [5]: 100% | patients achieving 100% platelet inhibition [5]: 95%

CC(=O)Oc1cc2c(s1)CCN(C(C(=O)C1CC1)c1ccccc1F)C2 (stereo not shown) [Chewed Prasugrel, Prasugrel]
%IPA using LTA with ADP 20 µmol/L [1]: 10.5±11.0%

CC(=O)Oc1cc2c(s1)CCN(C(C(=O)C1CC1)c1ccccc1F)C2 (stereo not shown) [Integral Prasugrel, Prasugrel]
%IPA using LTA with ADP 20 µmol/L [1]: 6.3±11.4%

CCCCS(=O)(=O)N[C@@H](Cc1ccc(OCCCCC2CCNCC2)cc1)C(=O)O [Tirofiban]
%IPA using LTA with ADP 20 µmol/L [1]: 95.0±8.9% and 95.0±9.0% | HRPR rates (platelet aggregation >59% at LTA after ADP 20 µmol/L) ([1]; during drug infusion / within the first 2 hours): No patient

B1: abciximab (antibody, chains of the INN, looked up, V domains shown)
VH: EVQLQQSGTVLARPGASVKMSCEASGYTFTNYWMHWVKQRPGQGLEWIGAIYPGNSDTSYIQKFKGKAKLTAVTSTTSVYMELSSLTNEDSAVYYCTLYDGYYVFAYWGQGTLVTVSA
VL: EIVLTQSPVTLSVTPGDSVSLSCRASRDISNNLHWFQQTSHESPRLLIKYASQSMSGIPSRFSGSGSGTDFTLSINSVETEDFGMYFCQQTNSWPYTFGGGTKLEIK
modifications: Fab
mean platelet inhibition before the end of infusion [5]: 100% | patients achieving 100% platelet inhibition [5]: 100%
